Measured values: PubChem BioAssay AID652236 (Johns Hopkins Ion Channel Center, 2013)
Screen size: about 2,300 compounds; fewer than 10 were called active.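 The calls were made as follows: active = duplicate-mean ratio percent above the mean of iodide-only control wells, which defines zero, plus 5 of their SD; inactive = the rest.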 A selection follows.

These compounds were tested against Chloride channel protein 1 (Rattus norvegicus) (UniProt P35524) (assay: ClC-1 chloride channel inhibition, selectivity assay for TMEM16A inhibitor project, cell-based, voltage-dependent ClC-1 (AID 652236;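 also: higher percent means stronger block of ClC-1 iodide influx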)). Details: CHO ClC-1-YFP, iodide influx fluorescence quench; at 10 µM; iodide control reads 0, buffer control 100.
Method in brief: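 material = ClC-1 CHO cells with mutant YFP H148Q/I152L | buffer or medium = HBSS-HEPES pH 7.4, sodium gluconate substituted for NaCl | times = 20 min room-temperature pre-incubation, 10 s baseline, 50 s post-iodide reads | signal = kinetic iodide-induced YFP fluorescence quench, 1 Hz | control set = buffer-only controls and iodide controls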

Chloride channel protein 1 (Rattus norvegicus), sequence (P35524 whole entry, looked up): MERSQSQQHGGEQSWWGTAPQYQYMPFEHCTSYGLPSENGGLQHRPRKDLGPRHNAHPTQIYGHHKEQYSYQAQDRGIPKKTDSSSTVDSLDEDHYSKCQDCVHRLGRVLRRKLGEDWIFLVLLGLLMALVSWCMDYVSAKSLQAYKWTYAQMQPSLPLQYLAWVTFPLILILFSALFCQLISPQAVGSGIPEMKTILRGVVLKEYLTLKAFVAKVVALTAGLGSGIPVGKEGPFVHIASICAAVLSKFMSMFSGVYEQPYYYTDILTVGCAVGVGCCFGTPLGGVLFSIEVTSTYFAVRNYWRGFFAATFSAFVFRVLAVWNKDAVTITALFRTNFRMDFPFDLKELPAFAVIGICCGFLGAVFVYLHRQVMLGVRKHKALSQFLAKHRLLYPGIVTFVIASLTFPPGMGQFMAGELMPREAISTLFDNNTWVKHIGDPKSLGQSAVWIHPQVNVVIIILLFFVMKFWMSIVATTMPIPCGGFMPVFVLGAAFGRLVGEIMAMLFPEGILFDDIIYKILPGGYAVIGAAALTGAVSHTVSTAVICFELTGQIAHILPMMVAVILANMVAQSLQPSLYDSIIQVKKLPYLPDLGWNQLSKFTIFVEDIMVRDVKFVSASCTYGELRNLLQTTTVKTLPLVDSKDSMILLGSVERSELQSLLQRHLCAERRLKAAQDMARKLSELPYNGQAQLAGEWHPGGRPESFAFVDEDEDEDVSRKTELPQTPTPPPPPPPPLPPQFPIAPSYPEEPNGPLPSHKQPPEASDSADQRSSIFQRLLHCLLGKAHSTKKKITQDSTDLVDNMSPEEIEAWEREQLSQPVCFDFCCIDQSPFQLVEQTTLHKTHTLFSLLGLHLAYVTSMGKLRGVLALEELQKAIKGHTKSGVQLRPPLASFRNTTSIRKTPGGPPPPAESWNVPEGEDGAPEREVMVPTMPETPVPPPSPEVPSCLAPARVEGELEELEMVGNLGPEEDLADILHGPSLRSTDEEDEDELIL

Ratio percent, inactive:
Cc1[nH]n(-c2cccc(Cl)c2)c(=O)c1-c1ccc(Cl)cc1 -15%
COC(=O)c1ccc(NC(=O)c2ccccc2NS(=O)(=O)c2ccccc2)cc1 -22.5%
Cc1noc(C)c1COC(=O)c1cc2ccccc2cc1O -10.5%
CCOC(=O)N1CC=C2C(C#N)=C(N)C(C#N)(C#N)[C@H](c3cccs3)[C@H]2C1 -6.5%
CCOC(=O)c1cccc(NC(=O)CCn2nnc3ccccc32)c1 -15%
COc1cccc(CNS(=O)(=O)c2ccc3c(c2)CC(C)N3C(=O)C2CCC2)c1 (stereo unspecified) -19.5%
O=C(Nc1cccc(S(=O)(=O)Nc2ccc(Cl)cc2)c1)c1ccc2c(c1)OCCO2 -24.5%
Cc1nc2ccccc2cc1OCc1ccc(F)cc1 -17%
CCCC(=O)Nc1ccccc1N1CCN(C(=O)c2ccccc2)CC1 -12.5%
CC1CCN(C(=O)c2ccc(CSc3ccc(Cl)cc3)cc2)CC1 -22.5%
CC(=O)c1c(C)[nH]c(C(=O)COC(=O)c2cccc(S(=O)(=O)N(C)c3ccccc3)c2)c1C -31%
CN1c2ccc(C=O)c3c(C=O)ccc(c23)N(C)C1(C)C -24.5%
COc1ccc(C(=O)NC2CCCc3c2cnn3-c2cccc(C)c2C)c(OC)n1 (stereo unspecified) -21.5%
COc1ccc(CNc2nnnn2C)cc1 -10.5%
CCOC(=O)C1=C(CN2CCc3ccccc32)NC(=O)NC1c1cccc([N+](=O)[O-])c1 (stereo unspecified) -12%
CSc1nnc2c(n1)OC(c1ccsc1)N(C(C)=O)c1ccccc1-2 (stereo unspecified) -3.5%
Cc1nc(C)c(-c2csc(NCCc3ccccc3)n2)s1 -9%
CSc1nsc(NC(=O)Nc2ccccc2)n1 -7.5%
N#Cc1nc(N)nc(N(c2ccccc2)c2ccccc2)n1 -2%
CCCc1cc(=S)n2c([nH]c3ccccc32)c1C#N -9.5%
C=CCn1c(SCC(=O)Nc2nc3ccccc3s2)nnc1-c1ccccc1O -17.5%
CCCCNC(=O)CSc1nc2n[nH]c(C)c2c(=N)n1-c1cccc(Cl)c1C -4.5%
COc1ccc(OCC(=O)NCCc2ccc(S(N)(=O)=O)cc2)cc1 -14%
O=c1cc(C(F)(F)F)[nH]c(=O)n1C1CCCCC1 0%
Cc1ccc(-n2ncc3c(N4CCN(c5ccc(F)cc5)CC4)ncnc32)c(C)c1 -13%
Cc1cccc(N=Nc2c(O)[nH]c3ccc(F)cc23)c1 2.5%
Cc1ccc(C)c(N2CCN(C(=O)CCCCn3c(=O)[nH]c4ccccc4c3=O)CC2)c1 -2%
CC(C)CNC(=S)NNC(=O)c1nn(C)cc1Cl -14%
CCOC(=O)N1CCN(C(=O)c2ccc3c(c2)N(Cc2ccc(C)cc2)CCS3)CC1 -13%
Cc1ccc(C)c(N2CCN(S(=O)(=O)c3ccc4c(c3)oc(=O)n4C)CC2)c1 -27.5%
COc1ccc(-n2c(C)cc(C(=O)CSc3nnc(-c4cccs4)o3)c2C)cc1 -7%
Cn1c(CN2CCOCC2)nc2cc(NC(=O)c3ccc(Cl)cc3)ccc21 -9%
Cc1ccc2c(c1)N(S(=O)(=O)c1cc(-c3cc(C)no3)ccc1C)CCO2 -4%
Cc1ccc(N2C(=O)S/C(=C/c3cn(C)c4ccccc34)C2=O)cc1 -10%
CCCCn1ccnc1C(=O)c1cccc(S(=O)(=O)N2c3ccccc3CC2C)c1 (stereo unspecified) -3%
CCN(CC)S(=O)(=O)c1ccc(N(C)Cc2ccc(C(F)(F)F)cc2)nc1 -9%
O=C(COc1ccccc1)NCc1ccc2c(c1)OCO2 -4.5%
Cc1ccc(C(=O)O)cc1-c1ccc(/C=C2\SC(=O)N(CC(=O)Nc3ccc4c(c3)OCO4)C2=O)o1 -5.5%
COc1ccc(CN(C)C(=O)CC(c2ccccc2)c2ccccc2)cc1 -8.5%
CC(=O)c1cc(CN2CCC(C(=O)Nc3cccc(-c4cscn4)c3)CC2)cs1 -16.5%
O=C1NC(=O)C2C1C(c1ccc([N+](=O)[O-])cc1)=NN2Cc1ccccc1 (stereo unspecified) -32%
